In assay [1] the target is GABA-A receptor; anion channel. Put plainly: In vitro displacement of [3H]diazepam from GABA-A benzodiazepine receptor in rat cerebral cortex. The assay is classed as tissue-based. In short, it runs like this:
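Cortex from adult male Sprague–Dawley rats homogenized in 50 mM Tris-HCl pH 7.4, homogenization–centrifugation repeated three times in total. Membranes incubated with graded compound concentrations and [3H]diazepam (final 2 nM) for 90 min at 4 °C. Bound ligand collected by rapid GF/B filtration and counted by liquid scintillation. Nonspecific binding defined with 5 μM flunitrazepam.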
For orientation: Displacement assays read how much labelled ligand stays bound in the presence of the test substance.

For assay [2], the system named is Mus musculus. Put plainly: Dose required to antagonize Diazepam (2.5 mg/kg) anticonvulsant effects in mice treated with pentylenetetrazole (80 mg/kg) (inactive). The assay is classed as functional, organism-based.
In assay [3] the test system is Mus musculus. The assay can be described thus: Dose required to induce convulsions in mice treated with subconvulsant pentylenetetrazole (40 mg/kg). Format: functional. The gist of the method: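 Adult male mice (20–25 g) given drug ip (suspended in 10% diluted emulphor–90% saline, HCl salts), then challenged 5 min later with subconvulsant PTZ (40 mg/kg ip). Two independent raters observed clonic-tonic convulsions. ED50 = dose inducing convulsions in 50% of mice. Highest dose tested 40 mg/kg.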

Assay [4] deals with Mus musculus. The assay can be described thus: Dose required to antagonize Diazepam (2.5 mg/kg) anticonvulsant effects in mice treated with pentylenetetrazole (80 mg/kg). The assay is classed as functional. The gist of the method: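 Adult male mice (20–25 g) given diazepam 2.5 mg/kg ip in 10% diluted emulphor–90% saline. Drug or vehicle given ip 5 min later, then PTZ 80 mg/kg ip (CD100) after another 5 min. Two independent raters scored clonic-tonic convulsions; animals counted protected if seizure-free for 15 min. ED50 = dose antagonizing diazepam's anticonvulsant effect in 50% of mice.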

Assay [5] in a line: In vitro displacement of [3H]-diazepam from GABA-A benzodiazepine receptor in rat cerebral cortex. Format: tissue-based. The gist of the method: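 Cortex from adult male Sprague–Dawley rats homogenized in 50 mM Tris-HCl pH 7.4, washed three times and resuspended. Incubated with varying test concentrations and [3H]diazepam (2 nM final) for 90 min at 4 °C. Ended by GF/B filtration, radioactivity counted by scintillation. Nonspecific binding defined with 5 μM flunitrazepam. IC50 reported.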

In assay [6] the test system is Mus musculus. Put plainly: Dose required to induce convulsions in mice treated with subconvulsant pentylenetetrazole (40 mg/kg) (inactive). The assay is classed as functional, organism-based.

Calls of active or inactive are those of the source. The rule behind the calls is not given here.

Take `OCc1cc2c3cc(NCc4ccccc4)ccc3nc-2c[nH]1`: in assay [1], the 50% inhibitory concentration (IC50) (commonly the point on the concentration scale where inhibition reaches its midpoint) was 76 nM. Moreover, the ED50 (as a rule, the dose that gives a 50% effect, or the effect in half of the subjects) with Mus musculus [2] is “inactive”. For the same compound, it took a dose of 40 mg/kg to reach the 50% effect level in the assay on Mus musculus [3] (ED50).

For the compound `c1ccc(CNc2ccc3[nH]c4cnccc4c3c2)cc1`, the 50% inhibitory concentration (IC50) in assay [1] came out at 106 nM. For the same compound, the ED50 in the assay with Mus musculus [4] came to 38 mg/kg; in the assay with Mus musculus [3] it was 28 mg/kg.

Take `c1ccc2c(c1)[nH]c1cnccc12` [NORHARMANE]: in assay [5], the concentration for half-maximal inhibition (IC50) was 1620 nM.

For `O=C(OC1CCCC1)c1cc2c3ccccc3nc-2c[nH]1`, in assay [1], the IC50 amounted to 50 nM.

`CC(=O)c1cc2c3ccccc3nc-2c[nH]1`: in assay [1], the IC50 was 58 nM.

`c1ccc(CNc2ccc3[nH]c4ccccc4c3c2)cc1` registered an IC50 in assay [1] of more than 5000 nM.

`Nc1ccc2[nH]c3cnccc3c2c1` had a 50% inhibitory concentration (IC50) in assay [1] of 1300 nM.

`OCc1cc2c3ccccc3nc-2c[nH]1`: the IC50 in assay [1] came to 1470 nM.

For `COC(=O)c1cc2c(cn1)[nH]c1ccc(NCc3ccccc3)cc12`, the ED50 result in the assay on Mus musculus [6] was “inactive”. Moreover, the IC50 in assay [1] turned out to be 10 nM. This compound had an ED50 in the assay on Mus musculus [4] of 15.5 mg/kg.

Source of the values: ChEMBL document CHEMBL1123727, “Synthesis of 6-substituted beta-carbolines that behave as benzodiazepine receptor antagonists or inverse agonists” (J Med Chem, 1987).
